Measured values from different studies.
Each line is one published result; the experiments were not run side by side.
Organism: Staphylococcus aureus
Observed: microbial growth

SMILES	technique	strain	time	setting	MIC
CC1CCN(CCCN2/C(=C/c3cc[n+](C)c4ccccc34)Sc3ccccc32)CC1.[I-]	broth dilution	ATCCBAA44			2 µg/mL
c1cncc(-c2nc3ccccc3[nH]2)c1	broth dilution	ATCC29213 MSSA			128 µg/mL
CC(=O)NC[C@H]1CN(c2ccc(N3CCOCC3)c(F)c2)C(=O)O1	broth dilution	MRSA NRS382 USA100		drug-resistant strain	2 µg/mL
Cn1c(SCc2ccc(Cl)cc2)nnc1-c1cncc(C#Cc2ccccc2)c1		MRSA		drug-resistant strain	≥ 20 µg/mL
Clc1ccc(-c2nc3ccccc3[nH]2)c(Cl)c1	broth dilution	ATCC29213 MSSA			128 µg/mL
CC(C)Oc1c(NC(=O)c2ccc(NC(=O)[C@H](CC(N)=O)NC(=O)c3ccc(CCNC(=O)c4ccc(C#N)cc4)cc3)cc2)ccc(C(=O)Nc2ccc(C(=O)O)cc2)c1O		ATCC29213			> 64 µg/mL
O=C(CCCCCCCC[P+](c1ccccc1)(c1ccccc1)c1ccccc1)Nc1cc(O)c(O)c(O)c1.[Br-]	broth dilution	ATCC43300 MRSA	18 h		16 µg/mL
CC(C)(O/N=C(\C(=O)N[C@@H]1C(=O)N2C(C(=O)[O-])=C(C[n+]3ccccc3)CS[C@H]12)c1csc(N)n1)C(=O)O	broth dilution	ATCC25923	18 h		1 µg/mL
CCN(CC)CCNC(=O)c1c(C)[nH]c(/C=C2\C(=O)Nc3ccc(F)cc32)c1C		NCTC8325			> 30 µM
O=[N+]([O-])c1ccc(-c2nc3ccccc3[nH]2)cc1	broth dilution	ATCC29213 MSSA			128 µg/mL
Cc1ccc(NC(=O)Nc2ccc3c(c2)OC(F)(F)O3)cc1		NCTC8325			> 100 µM
CC(C)/N=C(\N)c1ccc(NC(=O)c2ccc(C(=O)Nc3ccc(/C(N)=N/C(C)C)cc3)cc2)cc1					4 µg/mL
CC(C)Oc1c(N)ccc(C(=O)Nc2ccc(C(=O)N[C@@H](CC(N)=O)C(=O)Nc3ccc(C(=O)Nc4ccc(C(=O)Nc5ccc(C(=O)O)cc5)c(O)c4OC(C)C)cc3)cc2)c1O		ATCC29213			> 64 µg/mL
OC(Cn1cncn1)(Cn1cncn1)c1ccc(F)cc1F	broth dilution	MB2865			> 128 µg/mL
C/C=C(\C)c1cc(O)c(C)c(OC(=O)c2c(C)cc(O)c(Cl)c2O)c1	broth dilution	16162			8 µg/mL
CC(C)Oc1c(NC(=O)c2ccc(NC(=O)[C@H](CC(N)=O)NC(=O)c3ccc(NC(=O)c4ccc(C#N)cc4)cc3)cc2)ccc(C(=O)NC2CCNCC2)c1O		ATCC29213			> 64 µg/mL
O=C(O)CN1C(=O)/C(=C/c2c3ccccc3c(-c3ccc(N(c4ccccc4)c4ccccc4)cc3)c3ccccc23)NC1=S	broth dilution	ATCC25923			> 1000 µg/mL
Clc1ccccc1-c1nc2ccccc2[nH]1	broth dilution	ATCC29213 MSSA			64 µg/mL
CN(C)[C@@H]1C(O)=C(C(N)=O)C(=O)[C@@]2(O)C(O)=C3C(=O)c4c(O)cccc4[C@@](C)(O)[C@H]3C[C@@H]12		156		clinical isolate	0.15 µM
COc1cc2nccc(Oc3ccc(NC(=O)NC4CC4)c(Cl)c3)c2cc1C(N)=O		NCTC8325			> 30 µM

SMILES	technique	strain	time	setting	MIC
C/C=C(\C)c1cc(O)c(C)c(OC(=O)c2c(C)c(Cl)c(O)c(Cl)c2O)c1	broth dilution	745524			4 µg/mL
CSc1ccc(-c2nc3ccc(C)cc3[nH]2)cc1	broth dilution	ATCC29213 MSSA			16 µg/mL
CC(C)Oc1c(NC(=O)c2ccc(NC(=O)[C@H](CC(N)=O)NC(=O)c3ccc(NC(=O)c4cccc(N)c4)cc3)cc2)ccc(C(=O)Nc2ccc(C(=O)O)cc2)c1O		ATCC29213			> 64 µg/mL
O=C(Nc1ccc(Nc2ccccc2)cc1)Nc1ccc(Cl)c(C(F)(F)F)c1		NCTC8325	24 h		3 µM
O=C(O)c1cn(C2CC2)c2cc(N3CCNCC3)c(F)cc2c1=O					1.6 µg/mL
O=C1NC(=S)N/C1=C\c1ccc(-c2ccc(N(c3ccccc3)c3ccccc3)cc2)c2ccccc12	broth dilution	ATCC25923			> 1000 µg/mL
O=C(CCCCCC[P+](c1ccccc1)(c1ccccc1)c1ccccc1)Nc1ccc(O)c(O)c1.[Br-]	broth dilution	ATCC43300 MRSA	18 h		> 32 µg/mL
COc1c(C)c(OC)c(C(=O)/C=C/c2ccccc2)c(OC)c1C	broth dilution	ATCC25923			5000 µg/mL
CS(=O)(=O)c1cccc(-c2nnc(NC(=O)c3ccc(-c4ccccc4)cc3)o2)c1					> 128 µg/mL
CC(C)Oc1c(NC(=O)c2ccc(NC(=O)[C@H](CC(N)=O)NC(=O)c3ccc(NC(=O)c4ccc(C#N)cc4)cc3)cc2)ccc(C(=O)Nc2cc(C(=O)O)n(C)c2)c1O		ATCC29213			64 µg/mL
CNC(=O)c1nn(C)c2c1C(C)(C)Cc1cnc(Nc3ccc(N4CCN(C)CC4)cc3)nc1-2		NCTC8325			> 30 µM
C=CCn1c(-c2ccc([N+](=O)[O-])cc2)nc2ccccc21	broth dilution	ATCC29213 MSSA			32 µg/mL
O=C(Nc1ccc(F)cc1)c1ccccc1O	broth dilution	ATCC29213			32 µg/mL
C=CCn1c(-c2ccc(OC)c(OC)c2)nc2ccccc21	broth dilution	ATCC29213 MSSA			128 µg/mL
C/C=C(\C)c1cc(OC(=O)c2c(O)c(C)c(O)c(Cl)c2/C(C)=C/C)c(C)c(O)c1C(=O)O	broth dilution	MRSA			64 µg/mL
CC1=NN(CNc2ccc(C(=O)O)cc2)C(=O)C1=NNn1c(-c2ccccc2)nc2ccccc2c1=O	broth dilution		24 h		50.5 µM
CC1(C)S[C@@H]2[C@H](NC(=O)[C@H](N)c3ccccc3)C(=O)N2[C@H]1C(=O)O	broth dilution	ATCC29213			1 µg/mL
Cc1ccc(C)n1-c1ccc(-c2nnc(-c3cccc([N+](=O)[O-])c3)[nH]2)cc1	broth dilution	ATCC11632	18 h		8 µg/mL
Cc1c(CN(C)C(=O)/C=C/c2cnc3c(c2)CC(NC(=O)OC(C)(C)C)C(=O)N3)oc2ccccc12 (stereo not shown)	broth dilution	ATCC29213			0.016 µg/mL
COC(=O)c1ccc2c(C(=Nc3ccc(N(C)C(=O)CN4CCN(C)CC4)cc3)c3ccccc3)c(O)[nH]c2c1		NCTC8325			> 30 µM

SMILES	technique	strain	time	setting	MIC
CN[C@H](CC(C)C)C(=O)N[C@H]1C(=O)N[C@@H](CC(N)=O)C(=O)N[C@H]2C(=O)N[C@H]3C(=O)N[C@H](C(=O)N[C@H](C(=O)O)c4cc(O)cc(O)c4-c4cc3ccc4O)[C@H](O)c3ccc(c(Cl)c3)Oc3cc2cc(c3O[C@@H]2O[C@H](CO)[C@@H](O)[C@H](O)[C@H]2O[C@H]2C[C@](C)(N)[C@H](O)[C@H](C)O2)Oc2ccc(cc2Cl)[C@H]1O	broth dilution	ATCC43300			1.96 µg/mL
Cc1ccc2cccc(C(=O)O)c2c1					> 128 µg/mL
O=C(c1ccc(/C=C/c2n[nH]c3ccccc23)cc1)N1CCNCC1		NCTC8325			> 30 µM
Clc1cccc(NCc2ccc(Oc3ccccn3)cc2)c1					1.8 µg/mL
O=C1NC(=S)S/C1=C\c1ccc(-c2ccc(N(c3ccccc3)c3ccccc3)cc2)c2ccccc12	broth dilution	ATCC25923			500 µg/mL
Cc1cc(Cl)cc2sc(N(CCCn3ccnc3)C(=O)c3ccco3)nc12		ATCC25923			2.6 µM
Cc1ccc2nc(-c3ccc([N+](=O)[O-])cc3)n(Cc3ccccc3Cl)c2c1	broth dilution	ATCC29213 MSSA			32 µg/mL
CC1(C)S[C@@H]2[C@H](NC(=O)[C@H](N)c3ccccc3)C(=O)N2[C@H]1C(=O)O	broth dilution	ATCCBAA44			16 µg/mL
C[C@@H](O)[C@H]1C(=O)N2C(C(=O)O)=C(SCCN=CN)C[C@H]12		MRSA			32 µg/mL
COCCCNC(=N)c1ccc(NC(=O)c2ccc(C(=O)Nc3ccc(C(=N)NCCCOC)cc3)cc2)cc1					4 µg/mL
C=CC(=O)Nc1cccc(Oc2nc(Nc3ccc(N4CCN(C)CC4)cc3OC)ncc2Cl)c1		NCTC8325			> 30 µM
NC[C@H]1O[C@H](O[C@H]2[C@H](O)[C@@H](O[C@H]3O[C@H](CO)[C@@H](O)[C@H](N)[C@H]3O)[C@H](N)C[C@@H]2N)[C@H](N)C[C@@H]1O		129		clinical isolate	> 100 µM
Cc1ccc(C)n1-c1ccc(-c2nnc(-c3ccc(N(C)C)cc3)[nH]2)cc1	broth dilution	ATCC11632	18 h		8 µg/mL
CC(C)Oc1c(NC(=O)c2ccc(NC(=O)[C@H](CC(N)=O)NC(=O)c3ccc(NC(=O)c4ccc(F)cc4)cc3)cc2)ccc(C(=O)Nc2ccc(C(=O)O)cc2)c1O		ATCC29213			2 µg/mL
C/C=C(\C)c1cc(OC(=O)c2c(C)c(Cl)c(O)c(Cl)c2O)c(C)c(O)c1C(=O)O	broth dilution	6917			> 64 µg/mL
C=CCOc1c(C)c(O)c(C(=O)/C=C/c2ccccc2)c(OC)c1C	broth dilution	ATCC25923			> 5000 µg/mL
O=C1NN=C(N=Cc2ccccc2)C1=NNn1c(-c2ccccc2)nc2ccccc2c1=O	broth dilution		24 h		57.1 µM
O=C(O)CN1C(=O)/C(=C/c2ccc(-c3ccc(N(c4ccccc4)c4ccccc4)cc3)c3ccccc23)NC1=S	broth dilution	ATCC43300			> 1000 µg/mL
